{"data": "Assay results gathered from unrelated publications", "organism": "Escherichia coli", "note": "Lines come from different studies, so protocols differ."}
{"SMILES": "COc1c(C)c(OCc2ccccc2)c(C)c(O)c1C(=O)/C=C/c1ccccc1", "assay": "microbial killing, broth dilution", "system": "ATCC25922", "endpoint": "MBC", "value": "> 5000 µg/mL"}
{"SMILES": "O=C(Sc1cccccc1=O)c1ccccc1C(F)(F)F", "assay": "microbial growth, broth dilution", "system": "ATCC35218", "endpoint": "MIC80", "value": "19.8 µM"}
{"SMILES": "O=[N+]([O-])c1ccc(-c2nc3ccccc3[nH]2)cc1", "assay": "microbial growth, broth dilution", "system": "ATCC25922", "endpoint": "MIC", "value": "128 µg/mL"}
{"SMILES": "O=C(Cc1ccccc1)Sc1cccccc1=O", "assay": "microbial growth, broth dilution", "system": "ATCC35218", "endpoint": "MIC80", "value": "19.8 µM"}
{"SMILES": "COc1c(C)c(OC(C)=O)c(C)c(OC(C)=O)c1C(=O)/C=C/c1ccccc1", "assay": "microbial killing, broth dilution", "system": "ATCC25922", "endpoint": "MBC", "value": "> 5000 µg/mL"}
{"SMILES": "Cc1ccc(S(=O)(=O)Oc2cccc3cccnc23)cc1", "assay": "microbial growth, broth dilution", "system": "ATCC25922", "endpoint": "IC50", "value": "133 µg/mL"}
{"SMILES": "COc1cc(C=Cc2cc(-c3ccccc3)nc(O)n2)ccc1O", "assay": "microbial growth, disc diffusion", "system": "ATCC25922", "conditions": "500 µg/mL", "endpoint": "inhibition zone", "value": "19.7 mm"}
{"SMILES": "COc1c(C)c(OS(=O)(=O)c2ccc3ccccc3c2)c(C)c(OS(=O)(=O)c2ccc3ccccc3c2)c1C(=O)/C=C/c1ccccc1", "assay": "microbial growth, well diffusion", "system": "ATCC25922", "conditions": "5 µg/mL", "endpoint": "inhibition zone", "value": "12 mm"}
{"SMILES": "CC1(C)SC2C(NC(=O)C(NC(=O)C3=C(O)C4(CC4)NC3=O)c3ccccc3)C(=O)N2C1C(=O)O (centres unmarked)", "assay": "microbial growth, well diffusion", "system": "BW25113", "conditions": "200 µM", "endpoint": "inhibition zone", "value": "10 mm"}
{"SMILES": "Cc1ccc2nc(-c3ccco3)[nH]c2c1", "assay": "microbial growth, broth dilution", "system": "ATCC25922", "endpoint": "MIC", "value": "128 µg/mL"}
{"SMILES": "COc1cc(C=Cc2cc(-c3ccc(N(C)C)cc3)nc(O)n2)ccc1O", "assay": "microbial growth, disc diffusion", "system": "ATCC25922", "conditions": "250 µg/mL", "endpoint": "inhibition zone", "value": "6 mm"}
{"SMILES": "CC1(C)SC2C(NC(=O)C(NC(=O)C3=C(O)C(Cc4ccccc4)NC3=O)c3ccccc3)C(=O)N2C1C(=O)O (centres unmarked)", "assay": "microbial growth, well diffusion", "system": "BW25113", "conditions": "200 µM", "endpoint": "inhibition zone", "value": "12 mm"}
{"SMILES": "O=c1cccccc1SSc1cccccc1=O", "assay": "microbial growth, broth dilution", "system": "ATCC35218", "endpoint": "MIC80", "value": "19.8 µM"}
{"SMILES": "CC1(C)S[C@@H]2[C@H](NC(=O)[C@H](N)c3ccccc3)C(=O)N2[C@H]1C(=O)O", "assay": "microbial growth, well diffusion", "system": "BW25113", "conditions": "200 µM", "endpoint": "inhibition zone", "value": "14 mm"}
{"SMILES": "Cc1ccc2nc(-c3cc(Br)ccc3O)[nH]c2c1", "assay": "microbial growth, broth dilution", "system": "ATCC25922", "endpoint": "MIC", "value": "64 µg/mL"}
{"SMILES": "CCCCCCCCCCCCCC(O)CC(O)CO (centres unmarked)", "assay": "microbial growth, broth dilution", "system": "ATCC35218", "endpoint": "IC50", "value": "> 200 µg/mL"}
{"SMILES": "N=C(N)c1ccccc1OCc1cccc(COc2ccccc2C(=N)N)c1", "assay": "microbial growth, broth dilution", "system": "BW25113", "endpoint": "MIC", "value": "> 200 µg/mL"}
{"SMILES": "CC1(C)SC2C(NC(=O)C(NC(=O)C3=C(O)C4CCCN4C3=O)c3ccccc3)C(=O)N2C1C(=O)O (centres unmarked)", "assay": "microbial growth, well diffusion", "system": "BW25113", "conditions": "200 µM", "endpoint": "inhibition zone", "value": "11 mm"}
{"SMILES": "C=CCCCCCCCCCCCC(O)CC(O)CO (centres unmarked)", "assay": "microbial growth, broth dilution", "system": "ATCC35218", "endpoint": "IC50", "value": "> 200 µg/mL"}
{"SMILES": "COc1cc(C=CC(=O)CC(c2ccc(N(C)C)cc2)n2ccnc2)ccc1O (centres unmarked)", "assay": "microbial growth, disc diffusion", "system": "ATCC25922", "conditions": "500 µg/mL", "endpoint": "inhibition zone", "value": "8.67 mm"}
{"SMILES": "O=C1C=C(O)C(=O)c2ccccc21", "assay": "microbial growth, broth dilution", "system": "ATCC25922", "endpoint": "IC50", "value": "179 µg/mL"}
{"SMILES": "O=C(Sc1cccccc1=O)c1ccc(C(F)(F)F)cc1", "assay": "microbial growth, broth dilution", "system": "ATCC35218", "endpoint": "MIC80", "value": "66.7 µM"}
{"SMILES": "CCCC(=O)Oc1c(C)c(O)c(C(=O)/C=C/c2ccccc2)c(OC)c1C", "assay": "microbial killing, broth dilution", "system": "ATCC25922", "endpoint": "MBC", "value": "> 5000 µg/mL"}
{"SMILES": "CCOC(=O)c1c(N)csc1-c1cn(-c2ccccc2)nc1-c1ccc(C)cc1", "assay": "microbial killing, broth dilution", "endpoint": "MBC", "value": "0.125 µg/mL"}
{"SMILES": "O=C(N/N=C/c1ccc([N+](=O)[O-])o1)c1ccc(O)cc1", "assay": "microbial growth", "system": "ATCC 8739, ATCC8739", "endpoint": "MIC90", "value": "> 1000 µg/mL"}
{"SMILES": "Cc1ccc(C(C)C)cc1OCc1cn(-c2ccc(Cl)cc2)nn1", "assay": "microbial growth, broth dilution", "system": "ATCC25922", "endpoint": "IC50", "value": "655 µg/mL"}
{"SMILES": "Oc1ccc(-c2ccsc2)cc1O", "assay": "microbial growth", "system": "AS19", "conditions": "10 h", "endpoint": "IC50", "value": "29.9 µM"}
{"SMILES": "Cc1ccc(C(C)C)cc1OCc1cn(-c2ccccc2)nn1", "assay": "microbial growth, broth dilution", "system": "ATCC25922", "endpoint": "IC50", "value": "249 µg/mL"}
{"SMILES": "N=C(N)c1cccc(OCc2ccc(COc3cccc(C(=N)N)c3)cc2)c1", "assay": "microbial growth, broth dilution", "system": "ATCC25922", "endpoint": "MIC", "value": "200 µg/mL"}
{"SMILES": "CCCCCC(=O)Oc1c(C)c(O)c(C(=O)/C=C/c2ccccc2)c(OC)c1C", "assay": "microbial killing, broth dilution", "system": "ATCC25922", "endpoint": "MBC", "value": "> 5000 µg/mL"}
{"SMILES": "CCCc1ccsc1-c1ccc(O)c(O)c1", "assay": "microbial growth", "system": "AS19", "conditions": "10 h", "endpoint": "IC50", "value": "15.4 µM"}
{"SMILES": "COc1c(C)c(OC)c2c(c1C)OC(c1ccccc1)CC2=O (centres unmarked)", "assay": "microbial killing, broth dilution", "system": "ATCC25922", "endpoint": "MBC", "value": "> 5000 µg/mL"}
{"SMILES": "CC(C)Oc1c(NC(=O)c2ccc(NC(=O)[C@H](CC(N)=O)NC(=O)c3ccc(CCNC(=O)c4ccc(C#N)cc4)cc3)cc2)ccc(C(=O)Nc2ccc(C(=O)O)cc2)c1O", "assay": "microbial growth", "system": "DSM1116", "endpoint": "MIC", "value": "0.25 µg/mL"}
{"SMILES": "Cc1ccc(C(C)C)cc1O", "assay": "microbial growth, broth dilution", "system": "ATCC25922", "endpoint": "IC50", "value": "96.2 µg/mL"}
{"SMILES": "CC(C)Oc1c(NC(=O)c2ccc(NC(=O)[C@H](CC(N)=O)NC(=O)c3ccc(NC(=O)c4ccc(C(F)(F)F)cc4)cc3)cc2)ccc(C(=O)Nc2ccc(C(=O)O)cc2)c1O", "assay": "microbial growth", "system": "DSM1116", "endpoint": "MIC", "value": "0.5 µg/mL"}
{"SMILES": "COc1c(N2C[C@@H]3CCCN[C@@H]3C2)c(F)cc2c(=O)c(C(=O)O)cn(C3CC3)c12", "assay": "microbial growth", "system": "ATCC25922", "endpoint": "MIC90", "value": "0.06 µg/mL"}
{"SMILES": "COc1ccc(-n2cc(COC3=CC(=O)c4ccccc4C3=O)nn2)cc1", "assay": "microbial growth, broth dilution", "system": "ATCC25922", "endpoint": "IC50", "value": "314 µg/mL"}
{"SMILES": "CC1(C)SC2C(NC(=O)C(NC(=O)C3=C(O)C(Cc4ccsc4)NC3=O)c3ccccc3)C(=O)N2C1C(=O)O (centres unmarked)", "assay": "microbial growth, well diffusion", "system": "BW25113", "conditions": "200 µM", "endpoint": "inhibition zone", "value": "10 mm"}
{"SMILES": "O=C(N[C@H](CO)[C@H](O)c1ccc([N+](=O)[O-])cc1)C(Cl)Cl", "assay": "microbial growth", "system": "ATCC35218", "endpoint": "MIC90", "value": "0.98 µg/mL"}
{"SMILES": "O=C(O)c1cn(C2CC2)c2cc(N3CCNCC3)c(F)cc2c1=O", "assay": "microbial growth", "system": "SG458", "conditions": "1000 µg/mL", "endpoint": "inhibition zone", "value": "28.5 mm"}
{"SMILES": "CC[C@H](C)[C@H](NC(=O)OCC1c2ccccc2-c2ccccc21)C(=O)Sc1cccccc1=O", "assay": "microbial growth, broth dilution", "system": "ATCC35218", "endpoint": "MIC80", "value": "> 100 µM"}
{"SMILES": "CCCCCCCCCCCC(=O)Oc1c(C)c(O)c(C(=O)/C=C/c2ccccc2)c(OC)c1C", "assay": "microbial killing, broth dilution", "system": "ATCC25922", "endpoint": "MBC", "value": "> 5000 µg/mL"}
{"SMILES": "N=C(N)c1ccc(OCCC(CCOc2ccc(C(=N)N)cc2)c2ccccc2)cc1 (centres unmarked)", "assay": "microbial growth, broth dilution", "system": "ATCC25922", "endpoint": "MIC", "value": "> 200 µg/mL"}
{"SMILES": "COc1cc(C=CC(=O)CC(c2ccc([N+](=O)[O-])cc2)n2ccnc2)ccc1O (centres unmarked)", "assay": "microbial growth, disc diffusion", "system": "ATCC25922", "conditions": "500 µg/mL", "endpoint": "inhibition zone", "value": "10.3 mm"}
{"SMILES": "O=S(=O)(Oc1cccc2cccnc12)c1cccs1", "assay": "microbial growth, broth dilution", "system": "ATCC25922", "endpoint": "IC50", "value": "165 µg/mL"}
{"SMILES": "Cc1cc(N)c2ccccc2[n+]1CCCCCCCCCC[n+]1c(C)cc(N)c2ccccc21", "assay": "microbial growth, disc diffusion", "conditions": "50 µg/disc", "endpoint": "inhibition zone", "value": "0 mm"}
{"SMILES": "N=C(N)c1ccccc1OCc1ccc(COc2ccccc2C(=N)N)cc1", "assay": "microbial growth", "system": "BW25113", "endpoint": "MIC", "value": "> 200 µg/mL"}
{"SMILES": "Fc1ccc(-c2nc3ccccc3[nH]2)cc1", "assay": "microbial growth, broth dilution", "system": "ATCC25922", "endpoint": "MIC", "value": "256 µg/mL"}
{"SMILES": "Cc1ccc(S(=O)(=O)Oc2cc(C(C)C)ccc2C)cc1", "assay": "microbial growth, broth dilution", "system": "ATCC25922", "endpoint": "IC50", "value": "317 µg/mL"}
{"SMILES": "N=C(N)c1ccccc1OCCCCCOc1ccccc1C(=N)N", "assay": "microbial growth, broth dilution", "system": "BW25113", "endpoint": "MIC", "value": "> 200 µg/mL"}
